Shown are actives, neighbours in structure and some others; about 8.8% of the full set was active somewhere.
S1P1 ag-PAM – S1P1 (human) agonism or agonism potentiation. P21453. S1P1 CRE-bla cells, forskolin, beta-lactamase FRET, potentiator mode; S1P1 agonist co-added at EC20, 2 nM; 100% = saturating reference agonist, 0% = basal. activation, % at 9.5 µM. actives 0.57% (n = 56,000). AID 449;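 active = activation above a cutoff set at the mean activation of all tested compounds plus 3 SD, cut at about 54% in these data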;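 note: forskolin at 4 µM as EC80 and the EC20 agonist is SEW2871; 100% = SEW2871 at its EC100 plus forskolin at EC80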
Target sequence (P21453 whole entry, looked up): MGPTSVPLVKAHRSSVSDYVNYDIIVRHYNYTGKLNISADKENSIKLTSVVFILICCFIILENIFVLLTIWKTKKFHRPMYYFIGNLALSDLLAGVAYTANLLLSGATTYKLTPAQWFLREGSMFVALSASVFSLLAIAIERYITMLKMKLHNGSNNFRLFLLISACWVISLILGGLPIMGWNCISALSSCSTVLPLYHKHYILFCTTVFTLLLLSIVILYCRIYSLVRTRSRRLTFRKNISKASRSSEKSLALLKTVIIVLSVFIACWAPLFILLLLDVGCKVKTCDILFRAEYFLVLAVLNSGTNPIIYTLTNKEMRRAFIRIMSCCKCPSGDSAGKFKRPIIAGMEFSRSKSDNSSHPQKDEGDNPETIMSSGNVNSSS
S1P3 agonist – S1P3 (human) receptor agonism. Q99500. S1P3 NFAT-BLA reporter cells, FRET ratio; relative to 1 µM S1P, basal subtracted. activation, % at 4.5 µM. actives 0.1% (n = 60,000). AID 373;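 active = activation above the screen-wide mean plus 3 SD, cut at about 4.5% in these data, passing the limit was not always enough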
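Benchmarks: high control 1 µM S1P / System: stable CHO line with human S1P3, Gα16, NFAT-BLA reporter / Dosing: single compound concentration, 4.5 µM final / Timing: 4 h compound at 37 °C, 2 h substrate at RT / Measured by: FRET β-lactamase substrate fluorescence, excitation 405 nm, 460/535 nm emission ratio, background-subtracted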
SF-1 act – activates the human nuclear receptor SF-1. Q13285. CHO-K1 Gal4-SF-1 LBD luciferase reporter; % increase over DMSO SF-1-specific signal. activation, % at 10 µM. actives 1.9% (n = 65,000). AID 522;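 active = activation above the mean activation of all tested compounds plus 3 SD, cut at about 50% in these data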
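Material: CHO-K1 cells with Gal4–hSF-1 LBD chimera plus Gal4-driven luciferase / Input: 4,000 CHO-K1 cells per well / Incubation: compound exposure 20 h at 37 °C / Signal: luminescence read 15 min after SteadyLite luciferase reagent, after room-temperature equilibration / Read-out: percent activation versus DMSO / Benchmarks: DMSO negative control and −SF1 background wells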
RORA act – RORA (human) activation | AID 560 | actives 1.5% (n = 65,000) | activation, % at 10 µM | CHO-K1 Gal4-RORA LBD luciferase reporter, luminescence; percent increase over mock-subtracted basal signal;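 active = activation above the mean of all tested compounds plus 3 SD, cut at about 49% in these data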;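 note: 0% = DMSO-treated RORA cells and 100% = added signal equal to DMSO minus mock-transfected cells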
M1 ag – M1 muscarinic receptor agonism | CHO-M1 cells, Fluo-4 calcium fluorescence, agonist mode; hits give high values | B-score at 10 µM | actives 3% (n = 64,000);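 active = fluorescence rise, raw or as B-score row- and column-corrected plate score, outside the 99.7% band of its plate's samples, either direction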
M1 antag – blocks the rat M1 muscarinic receptor response to acetylcholine | CHO-M1 cells, Fluo-4 calcium, ACh EC80 antagonist mode; hits give low values | P08482 | actives 3.4% (n = 64,000) | B-score at 10 µM | AID 628;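 active = calcium fluorescence response, raw or row-and-column corrected B-score, differing from the plate sample mean either way at a set confidence level, mostly lower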
M1 ag confirm – confirmation of rat M1 muscarinic receptor agonists; CHO-M1 cells, Fluo-4 calcium fluorescence, agonist mode; actives lie on both sides; actives 19% (n = 1,700); fluorescence change (max-min) at 10 µM; shares compounds with M1 ag;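 active = fluorescence change differs from the solvent-only DMSO control mean at a set confidence level in both duplicate runs; inconclusive = differs from solvent-only control mean in just one of two runs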;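 note: an EC20 dose of acetylcholine follows compound addition during the same imaging run; raw fluorescence intensity difference in instrument units with no normalization to controls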
M4 ag counter – rat M4 muscarinic agonism, M1 counter-screen | fluorescence change (max-min) at 10 µM | CHO M4/Gqi5 cells, Fluo-4 calcium fluorescence, agonist mode; actives lie on both sides | shares compounds with M1 ag | actives 9% (n = 1,700);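 active = fluorescence change differing from the plate's solvent-only control wells at 99.7% confidence in both duplicates, whether higher or lower; inconclusive = differs from solvent controls in only one of two duplicates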
* = called active by the depositor; ? = inconclusive; / = not tested or not shown.

SMILES | S1P1 ag-PAM | S1P3 agonist | SF-1 act | RORA act | M1 ag | M1 antag | M1 ag confirm | M4 ag counter
c1ccc(-n2ncc3c(N4CCN(c5ccccn5)CC4)nc(N4CCOCC4)nc32)cc1 | 0 | 0 | 7 | -29 | 0.38 | 0.69 | / | /
O=C(Nc1ccc(N2CCOCC2)c(Cl)c1)c1ccc(Br)o1 | 43 | 0 | 67* | 55* | 11* | -2.5* | -8.3 | -16
COc1cccc(/C=C/c2ccncc2)c1OC | -12 | 0 | 2 | 5 | -0.08 | -0.037 | / | /
COc1ccc(NCc2cc3cc(OC)ccc3[nH]c2=O)cc1 | 12 | -2 | 18 | -20 | 3.8* | -0.002 | -2.2 | -10
COC(=O)CSc1nc2cc3c(cc2cc1C#N)OCO3 | -11 | 0 | 43 | 34 | -1.4 | 0.092 | / | /
Cc1cc(O)ccc1Nc1nc(-c2sc(N)nc2C)cs1 | 0 | 0 | 18 | 7 | 0.42 | 0.014 | / | /
COc1ccc(Nc2nc3c(c(=O)n(C)c(=O)n3C)n2CCO)cc1 | -21 | 0 | -1 | 4 | 0.59 | -0.24 | / | /
O=C(Cn1ncc2c(=O)oc3ccccc3c21)N1CCCN(Cc2ccccc2F)C1 | -6 | -2 | -15 | -17 | 6* | -0.88 | -10 | -33
CCOC(=O)c1nc2sc3c(c2c(=O)[nH]1)CCCC3 | -1 | -2 | 2 | 10 | -0.12 | -0.013 | / | /
COc1cc([C@@H]2[C@H]3CN(C)CC=C3C(C#N)=C(N)C2(C#N)C#N)cc2c1OCO2 | 9 | -4 | -29 | -41 | 6.6* | 0.21 | 31 | 9.7
CCOc1nc(-c2ccc(OC)cc2)ccc1-c1noc(-c2ccncc2)n1 | -5 | -1 | -19 | 4 | 1.1 | 0.3 | / | /
CCn1c(SCC(=O)N2CCN(c3ccc(F)cc3)CC2)nc2ccccc2c1=O | / | 0 | 18 | -11 | 1.6 | 0.21 | / | /
C=CCn1c(SCC(=O)Nc2c(C)cccc2C)nnc1-c1cnccn1 | 4 | 0 | -8 | -1 | 0.41 | -0.35 | / | /
O=C1CC(C(=O)Nc2nccs2)C(c2ccccc2)O1 (stereo not given) | / | / | -6 | -9 | -0.45 | 0.1 | / | /
COC(=O)c1ccc(-c2sc3nc(N4CCOCC4)c4c(c3c2N)CCCC4)o1 | -34 | 1 | -8 | -6 | 5.5* | -0.17 | 4.5 | -10
C=CCn1c2ccccc2c2nnc(SCCCn3c(=O)[nH]c4ccccc43)nc21 | / | / | -6 | 3 | 5.3* | -6.6* | -3.7 | -18
Cc1cccc(-n2ncc3c(NCc4ccccn4)ncnc32)c1 | -5 | 1 | 24 | 29 | -0.17 | 0.11 | / | /
N#Cc1cccc(NC(=O)Nc2cccs2)c1 | 35 | -1 | 2 | 8 | 11* | -2.6 | 38 | 35
Cc1ccc(C(=O)CC2(O)C(=O)N(Cc3ccc4c(c3)OCO4)c3ccccc32)cc1 (stereo not given) | -2 | 0 | 3 | -10 | 59* | -0.23 | -9.7 | -25
COc1ccc(N=c2oc3c(OC)cccc3cc2C(=O)NCc2ccco2)cc1OC | -6 | -1 | 31 | 12 | 15* | 0.31 | 18 | -1.8
CCOc1ccc(-c2noc(COC)n2)cc1OC | 11 | -1 | 1 | 6 | 3.2* | 0.2 | -3.5 | -34
Cc1nn(C(=O)c2ccccc2)c2c1C(=O)CC(C)(C)C2 | 1 | -1 | -12 | -11 | 9.7* | -0.035 | -8.5 | ?
O=C(Nc1ccc2c(c1)OCCO2)c1cncc(Br)c1 | / | -1 | 31 | 29 | 0.056 | -0.16 | / | /
O=C(Nc1ccc(-c2noc(COc3ccccc3Cl)n2)cc1)c1ccco1 | / | / | 35 | 14 | -3.2 | 1.9 | / | /
CCC(C)(C)n1nnnc1C(CC(C)C)N1CCC(C(N)=O)CC1 (stereo not given) | 1 | 0 | 1 | -8 | -0.65 | 0.43 | / | /
SMILES | S1P1 ag-PAM | S1P3 agonist | SF-1 act | RORA act | M1 ag | M1 antag | M1 ag confirm | M4 ag counter
CCOC(=O)N1CC=C2C(C#N)=C(N)C(C#N)(C#N)[C@H](c3ccc(OC(C)C)c(OCC)c3)[C@H]2C1 | 15 | -1 | -30 | 0 | -1.2 | 0.69 | / | /
COC(=O)c1ccc(/C(O)=C(\C#N)c2nc3ccccc3s2)cc1 | -4 | -1 | 84* | 19 | 2.7* | -2.4* | 28 | -1.3
O=C(CCn1c(=O)[nH]c2ccccc2c1=O)Nc1ccccc1 | 21 | 0 | 4 | 4 | 11* | 0.43 | -7.7 | -31
O=c1cc(CNC2CCCCC2)c2ccccc2[nH]1 | 10 | 0 | 9 | -19 | -3* | -0.2 | ? | -48
COC(=O)c1[nH]c2ccccc2c1NC(=O)CN1CCCCCC1 | -1 | 0 | -5 | -2 | -0.61 | -0.55 | / | /
Cc1cc(S(=O)(=O)Nc2cccc(O)c2)c(C)s1 | -2 | 0 | -13 | 9 | -0.43 | -0.74 | / | /
CCc1c(-c2ccccc2)nc2nc(C)c(C)nn12 | 10 | -1 | 1 | -16 | 46* | 0.24 | 237* | 219*
CCC(=O)Nc1cccc(NC(=O)c2ccc3c(c2)OCO3)c1 | 0 | 0 | 19 | 20 | 0.85 | -1 | / | /
c1ccc(-c2ccccc2-c2nc(-c3ccncc3)no2)cc1 | -38 | 0 | -7 | -22 | -0.81 | 0.28 | / | /
Cn1c(=O)c2c(SCC(=O)c3ccccc3)nc(C3CC3)nc2n(C)c1=O | -8 | -1 | -13 | -19 | 2.7* | -1 | -13 | -44
Cc1csc(SCC(=O)Nc2cc(C(C)(C)C)nn2-c2ccccc2)n1 | 6 | 0 | 7 | -26 | 2.5* | -1 | ? | -48
CCOC(=O)N1CCC(NCCNC(=O)c2ccc(Cl)cc2)CC1 | / | / | -14 | 3 | 18* | -0.87 | 115* | 1.4
O=C1c2ccccc2C(=O)N1SC1CCCCC1 | 8 | -1 | -28 | -6 | 6.4* | -0.76 | ? | -43
OC(COc1ccccc1Cl)CN1CCN(CC(O)COc2ccccc2Cl)CC1 (stereo not given) | -17 | -1 | 18 | 15 | 5.2* | -0.49 | -13 | ?
COc1cccc(NC(=O)COc2ccc(N3CC(C(=O)NCC(C)C)CC3=O)cc2)c1 (stereo not given) | -7 | -1 | -7 | -19 | 0.014 | 0.094 | / | /
c1ccc(N2CCN(c3c4c(nc5ncnn35)CCC4)CC2)cc1 | / | / | -12 | 0 | -2.4 | 0.58 | / | /
